Published values of several laboratories.
Protocols differ between the studies behind these lines.
Cell line: HCT-116
Observed: cell growth or viability

| SMILES | technique | tested at | time | quantity | result |
| --- | --- | --- | --- | --- | --- |
| COc1ccc(C(=O)/C=C/c2ccccc2Br)cc1S(N)(=O)=O | SRB |  | 48 h | GI50 | 1.5 µM |
| CNC(=O)c1cc(Oc2ccc(NC(=O)Nc3ccc(Cl)c(C(F)(F)F)c3)cc2)ccn1 | SRB | 1 µM | 48 h | viability | 46.6% |
| Cc1cc(C)n(C(=S)[S][Au][PH](CCCCCC[PH]([Au][S]C(=S)n2nc(C)cc2C)(c2ccccc2)c2ccccc2)(c2ccccc2)c2ccccc2)n1 |  |  |  | GI50 | 0.38 µM |
| COc1ccc(NCC(=O)Nc2c(C#N)sc(Nc3ccccc3)c2C(=O)Nc2ccc(OC)cc2)cc1 | SRB | 1 µM | 48 h | viability | 70.2% |
| COc1cc2c(OC)nc3c4cc5c(cc4cc(OCCN4CCCC4)c3c2cc1OC)OCO5 | MTT |  | 72 h | GI50 | 64 µM |
| COc1ccc(NC(=O)c2c(Nc3ccccc3)sc(C#N)c2NC(=O)CNc2ccc(Cl)cc2)cc1 | SRB | 10 µM | 48 h | viability | 48.6% |
| COc1cc2c(OC)nc3c4cc5c(cc4cc(OCCN(C)C)c3c2cc1OC)OCO5 | MTT |  | 72 h | GI50 | > 100 µM |
| COc1ccc(C(=O)/C=C/c2ccc3c(c2)OCCO3)cc1S(N)(=O)=O | SRB | 10 µM |  | inhibition | 57% |
| COc1cc(/C=N/n2c(C)nc3ccc(C)cc3c2=O)ccc1OCc1ccccc1 | LDH | 200 µg/mL | 24 h | viability | 74.5% |
| COc1ccc(NC(=O)c2c(Nc3ccccc3)sc(C#N)c2NC(=O)CNc2ccc(O)cc2)cc1 | SRB | 10 nM | 48 h | viability | 93.1% |
| COc1ccc(C(=O)/C=C/c2ccc(Cl)c(Cl)c2)cc1S(N)(=O)=O | SRB |  | 48 h | GI50 | 1.2 µM |
| COc1cc(CNC(=O)CCCC/C=C/C(C)C)ccc1O | SRB | 10 µM |  | inhibition | 0% |
| COc1ccc(C(=O)/C=C/c2cccnc2)cc1S(N)(=O)=O | SRB |  | 48 h | GI50 | 3.2 µM |
| COc1cc2c(OC)nc3c4cc5c(cc4cc(OCCCN(C)C)c3c2cc1OC)OCO5 | MTT |  | 72 h | GI50 | 15 µM |
| COc1ccc(NC(=O)c2c(Nc3ccccc3)sc(C#N)c2NC(=O)CNc2ccc(OC)c(OC)c2)cc1 | SRB | 10 µM | 48 h | viability | 53.6% |
| CCc1ccc(/C=N/n2c(C)nc3ccc(C)cc3c2=O)s1 | LDH | 200 µg/mL | 24 h | viability | 86.5% |
| COc1ccc(C(=O)/C=C/c2cccc3ccccc23)cc1S(N)(=O)=O | SRB | 10 µM |  | inhibition | 192% |
| COc1ccc(NC(=O)c2c(Nc3ccccc3)sc(C(=O)NN=Cc3ccc(Cl)cc3)c2NC(C)=O)cc1 | SRB | 1 µM | 48 h | viability | 74.2% |
| COc1ccc(C(=O)/C=C/c2ccc3ccccc3c2)cc1S(N)(=O)=O | SRB |  | 48 h | GI50 | 1.9 µM |
| CNS(=O)(=O)Nc1nccc(Cc2c(C)c3ccc(Oc4ncccn4)cc3oc2=O)c1F | CCK-8 |  |  | GI50 | 3.23 µM |
| COc1ccc(C(=O)/C=C/c2cccc(Cl)c2)cc1S(N)(=O)=O | SRB |  | 48 h | GI50 | 1.2 µM |
| COc1cc2c(OC)nc3c4cc5c(cc4cc(O)c3c2cc1OC)OCO5 | MTT |  | 72 h | GI50 | 5.7 µM |
| COc1ccccc1/C=C/C(=O)c1ccc(OC)c(S(N)(=O)=O)c1 | SRB |  | 48 h | GI50 | 2.5 µM |
| Cc1nc2ccc(Br)cc2c(=O)n1/N=C/c1ccc(C(=O)O)cc1 | LDH | 200 µg/mL | 24 h | viability | 53.5% |
| COc1ccc(NC(=O)c2c(Nc3ccccc3)sc(C(=O)NN=Cc3cc(OC)c(OC)c(OC)c3)c2NC(C)=O)cc1 | SRB | 0.1 µM | 48 h | viability | 86.1% |
| COc1ccc2cc(/C=N/n3c(C)nc4ccc(Br)cc4c3=O)ccc2c1 | LDH | 200 µg/mL | 24 h | viability | 57% |
| COc1cc2c(OC)nc3c4cc5c(cc4cc(OCCCN4CCCC4)c3c2cc1OC)OCO5 | MTT |  | 72 h | GI50 | 2.4 µM |
